Data as given in ChEMBL document CHEMBL4393735, “Molecular modelling, synthesis, and biological evaluations of a 3,5-disubstituted isoxazole fatty acid analogue as a PPARα-selective agonist” (Bioorg Med Chem, 2019).
The source made the active and inactive calls.

Experiments:
Assay type in all cases: cell-based
[1] = target: T1, Retinoic acid receptor RXR-alpha (Homo sapiens) (UniProt P19793); assay: Agonist activity at full length human FLAG-tagged GAL4-DBD fused RXRalpha LBD (202 to 462 residues) expressed in COS1 cells at 25 to 50 uM measured after 18 hrs by dual luciferase reporter gene assay
T1 sequence (whole entry): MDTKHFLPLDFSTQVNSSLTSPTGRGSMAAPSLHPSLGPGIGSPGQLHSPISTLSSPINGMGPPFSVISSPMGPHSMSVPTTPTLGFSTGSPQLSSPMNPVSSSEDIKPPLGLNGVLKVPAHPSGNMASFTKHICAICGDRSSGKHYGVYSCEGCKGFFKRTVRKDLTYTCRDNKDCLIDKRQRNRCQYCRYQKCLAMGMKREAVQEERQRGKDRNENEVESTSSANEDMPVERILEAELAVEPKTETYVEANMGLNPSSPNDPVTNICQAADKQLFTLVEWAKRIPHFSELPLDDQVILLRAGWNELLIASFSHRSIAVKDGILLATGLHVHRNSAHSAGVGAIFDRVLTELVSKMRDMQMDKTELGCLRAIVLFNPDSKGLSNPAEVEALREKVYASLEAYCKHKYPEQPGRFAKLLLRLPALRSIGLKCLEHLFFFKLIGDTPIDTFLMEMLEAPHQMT
Procedure, shortened: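 COS-1 cells were transfected using Lipofectamine 2000 with GAL4-DBD–human NR-LBD plasmid, a 5×UAS-SV40 firefly luciferase reporter and pRL-CMV. After 6 h, cells were treated with 0, 25 or 50 μM in 0.1% DMSO (final) for 18 h. Firefly signal was normalized to Renilla, then to DMSO control and GAL4-only. Three biological replicates in quadruplicate, mean ± SEM, two-way ANOVA with Bonferroni.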

[2] = target: T2, Peroxisome proliferator-activated receptor alpha (Mus musculus) (UniProt P23204); assay: Agonist activity at PPARalpha in C57BL/6N mouse primary hepatocytes assessed as SCD1 mRNA expression at 50 uM measured after 18 hrs by qRT-PCR analysis
T2 sequence (whole entry): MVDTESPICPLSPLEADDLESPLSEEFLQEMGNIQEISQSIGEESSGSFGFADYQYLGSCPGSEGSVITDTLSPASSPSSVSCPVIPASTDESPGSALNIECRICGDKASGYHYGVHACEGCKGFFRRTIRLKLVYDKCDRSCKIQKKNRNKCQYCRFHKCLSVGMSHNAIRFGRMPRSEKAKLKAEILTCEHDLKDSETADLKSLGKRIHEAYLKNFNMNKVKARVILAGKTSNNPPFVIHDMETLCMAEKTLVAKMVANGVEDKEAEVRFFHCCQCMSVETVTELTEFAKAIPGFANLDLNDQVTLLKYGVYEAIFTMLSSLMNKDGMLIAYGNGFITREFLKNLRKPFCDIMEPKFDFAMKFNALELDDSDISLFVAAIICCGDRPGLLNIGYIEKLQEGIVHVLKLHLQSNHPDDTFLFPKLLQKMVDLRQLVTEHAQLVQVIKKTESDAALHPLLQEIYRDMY
Procedure, shortened: (§1)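 Treatment for 18 h at 50 μM (or 1 μM for the 1 μM agents), DMSO vehicle. Harvested for qPCR. mRNA normalized to TBP by the comparative threshold method, expressed relative to DMSO control. Two biological replicates run in duplicate, mean ± SEM. Primary hepatocytes came from male C57BL/6N mice aged 7–8 weeks, isolated by portal-vein perfusion and digestion, seeded on collagen I and used on day 2. HuH-7 cells were kept in DMEM with 10% FBS and ITS.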

COS-1 = assay: Cytotoxicity against African green monkey COS1 cells assessed as reduction in cell viability at 10^-4 M by LDH release assay; conditions: chlorocebus aethiops, cos-1, 100 µM
Procedure, shortened: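 COS-1 cells were treated across the same concentration series as the GAL4 dose-response runs. Cytotoxicity was measured as LDH released into medium (absorbance 492/750 nm) and by XTT viability assay (absorbance 450/690 nm). Results expressed relative to control.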

[3] = target: T2, Peroxisome proliferator-activated receptor alpha (Mus musculus); assay: Agonist activity at PPARalpha in C57BL/6N mouse primary hepatocytes assessed as activation of Cpt1a mRNA expression at 50 uM measured after 18 hrs by qRT-PCR analysis; procedure, shortened: as §1
[4] = target: T3, Peroxisome proliferator-activated receptor gamma (Homo sapiens) (UniProt P37231); assay: Inverse agonist activity at full length human FLAG-tagged GAL4-DBD fused PPARgamma LBD (205 to 505 residues) expressed in COS1 cells assessed as inhibition of rosiglitazone binding measured after 18 hrs by dual luciferase reporter gene assay
T3 sequence (whole entry): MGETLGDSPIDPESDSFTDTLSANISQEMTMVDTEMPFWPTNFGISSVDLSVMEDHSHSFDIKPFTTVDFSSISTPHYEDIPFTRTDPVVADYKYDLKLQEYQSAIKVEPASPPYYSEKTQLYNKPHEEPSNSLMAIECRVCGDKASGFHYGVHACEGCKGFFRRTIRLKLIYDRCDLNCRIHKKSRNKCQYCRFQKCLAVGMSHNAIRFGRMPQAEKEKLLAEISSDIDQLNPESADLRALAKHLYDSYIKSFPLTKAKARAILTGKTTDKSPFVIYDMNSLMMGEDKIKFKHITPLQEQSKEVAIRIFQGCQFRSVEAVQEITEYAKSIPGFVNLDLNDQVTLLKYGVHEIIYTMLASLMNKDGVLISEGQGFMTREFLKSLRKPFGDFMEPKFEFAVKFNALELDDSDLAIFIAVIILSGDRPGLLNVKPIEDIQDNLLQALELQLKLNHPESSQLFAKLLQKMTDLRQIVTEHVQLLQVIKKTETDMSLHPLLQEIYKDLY
Procedure, shortened: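 COS-1 cells carried GAL4-DBD–PPARγ-LBD with a UAS-luciferase reporter and Renilla control. Cells were titrated with increasing test compound in the presence of 1.0 μM rosiglitazone for 18 h in 0.1% DMSO. Firefly/Renilla ratio, normalized to GAL4-only activity.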

Activity [1]: inactive
Activity [2]: Active
Activity [3]: Active
Activity [4]: inactive
SMILES: CCCCCCCc1cc(CCCCCC(=O)O)no1
Activity (COS-1): Toxic
